ChEMBL document CHEMBL4406881, “Design, synthesis and biological evaluation of benzoylacrylic acid shikonin ester derivatives as irreversible dual inhibitors of tubulin and EGFR” (Bioorg Med Chem, 2019)
Activity calls are given as the source filed them. The rule behind the calls is not given here.

What was measured:
A549 [1] = assay: Induction of apoptosis in human A549 cells assessed as late apoptotic cells at 2 uM after 24 hrs by Annexin-V/PI staining based flow cytometry analysis (reference value: 5.69%); type: functional
A549 [2] = assay: Induction of apoptosis in human A549 cells assessed as early apoptotic cells at 8 uM after 24 hrs by Annexin-V/PI staining based flow cytometry analysis (reference value: 1.15%); type: functional
A549 [3] = assay: Induction of apoptosis in human A549 cells assessed as early apoptotic cells at 8 uM after 12 hrs by Annexin-V/PI staining based flow cytometry analysis (reference value: 2.02%); type: functional
A549 [4] = assay: Induction of apoptosis in human A549 cells assessed as necrotic cells after at 8 uM 12 hrs by Annexin-V/PI staining based flow cytometry analysis (reference value: 2.98%); type: functional
Summary of the method: (§1)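 A549 cells seeded overnight at 37 °C, 5% CO2, then exposed to 0, 2, 4, 8 or 12 µM for 24 h (dose series) or 8 µM for 0, 12, 24, 36 h (time series). Harvested, PBS-washed, stained with Annexin V-FITC and PI in binding buffer 15 min at room temperature in the dark, analysed by flow cytometry; three independent experiments.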

A549 [5] = assay: Induction of apoptosis in human A549 cells assessed as late apoptotic cells at 8 uM after 24 hrs by Annexin-V/PI staining based flow cytometry analysis (reference value: 6.55%); type: functional; summary of the method: as §1
A549 [6] = assay: Induction of apoptosis in human A549 cells assessed as late apoptotic cells at 8 uM after 36 hrs by Annexin-V/PI staining based flow cytometry analysis (reference value: 6.55%); type: functional; summary of the method: as §1
A549 [7] = assay: Induction of apoptosis in human A549 cells assessed as caspase-9 cleavage expression at 2 to 8 uM after 24 hrs by Western blot analysis; type: functional, cell-based
Summary of the method: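 Western blot of A549 cells treated for 24 h. Lysates in RIPA buffer were run on SDS-PAGE and transferred to PVDF. Primary antibody at 1:1000 overnight at 4 °C, secondary antibody at 1:3000-1:5000 for 1 h, ECL detection. Densitometry was normalised to GAPDH; mean ± S.E.M. from three independent experiments.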

A549 [8] = assay: Induction of apoptosis in human A549 cells assessed as low mitochondrial membrane potential at 8 uM after 12 hrs by JC-1 staining-based flow cytometric analysis (reference value: 6.3%); type: functional
A549 [9] = assay: Induction of apoptosis in human A549 cells assessed as low mitochondrial membrane potential at 12 uM after 12 hrs by JC-1 staining-based flow cytometric analysis (reference value: 6.3%); type: functional
A549 [10] = assay: Induction of apoptosis in human A549 cells assessed as high mitochondrial membrane potential at 12 uM after 12 hrs by JC-1 staining-based flow cytometric analysis (reference value: 90.6%); type: functional
Summary of the method: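 JC-1 staining of A549 cells treated for 12 h. CCCP-treated wells, 20 min at 37 °C, served as positive control. Collected cells were incubated with JC-1 solution at 37 °C for 30 min, washed, and analysed by flow cytometry for the fraction with high ΔΨm and for PI-positive cells. Results are mean ± S.E.M. of three replicates.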

A549 [11] = assay: Induction of apoptosis in human A549 cells at 8 uM by Annexin-V/PI staining based flow cytometry analysis; type: functional, cell-based; settings: TDE = time-dependent effect; summary of the method: as §1
A549 [12] = assay: Cell cycle arrest in human A549 cells assessed as accumulation at S phase at 2 uM after 24 hrs by RNAse A/ PI staining based flow cytometric analysis (reference value: 17.23%); type: functional
Summary of the method: (§2)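 A549 cells at 5.0×10^4 per well were grown 12 h at 37 °C. Treatment was 0, 2, 4 or 8 µM for 24 h, or 8 µM for 0, 12, 24 or 36 h. Cells were fixed in 70% ethanol at −20 °C for at least 12 h, then stained in PBS with 0.1 mg/mL RNase A and 5 µg/mL PI. At least 10,000 events per sample were collected by flow cytometry to give G0/G1, S and G2/M percentages.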

A549 [13] = assay: Cell cycle arrest in human A549 cells assessed as accumulation at G2/M phase at 4 uM after 24 hrs by RNAse A/ PI staining based flow cytometric analysis (reference value: 9.47%); type: functional; summary of the method: as §2
A549 [14] = assay: Cell cycle arrest in human A549 cells assessed as accumulation at S phase at 8 uM after 24 hrs by RNAse A/ PI staining based flow cytometric analysis (reference value: 19.66%); type: functional; summary of the method: as §2
A549 [15] = assay: Induction of G2/M cell cycle arrest in human A549 cells assessed as increase in CDK1 expression at 2 to 8 uM by immunoblot analysis; type: functional, cell-based
Summary of the method: (§3)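 A549 lysates in RIPA buffer with protease inhibitors were run on SDS-PAGE and blotted to PVDF. Membranes were probed overnight at 4 °C with primary antibody at 1:1000, then secondary antibody at 1:3000-1:5000 for 1 h, and detected by ECL. Band intensity was normalised to GAPDH. Results are mean ± S.E.M. from three independent experiments.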

A549 [16] = assay: Cell cycle arrest in human A549 cells assessed as downregulation of cyclin A expression at 2 to 8 uM by immunoblot analysis; type: functional, cell-based; summary of the method: as §3
A549 [17] = assay: Antitumor activity against ip dosed human A549 cells xenografted in Balb/c mouse assessed as inhibition of tumor growth administered once every two days for 32 days measured for every 2 days; type: functional, organism-based
Summary of the method: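 Female BALB/c nude mice, 5-6 weeks old, injected in the flank with 6×10^6 A549 cells in 0.1 mL ice-cold PBS. After two weeks, tumours averaging 90 mm³ were allocated by volume to 5 groups of n = 8. Drugs in DMSO were given ip once every two days, 16 doses in total; a DMSO vehicle group served as control. Tumour volume (L×S²/2) and body weight were recorded every two days; mice were killed on day 32.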

Tubulin (Homo sapiens) = Tubulin (Homo sapiens) (UniProt P68371+Q9H4B7+P0DPH7+P68366+Q13509+Q71U36+P04350+Q3ZCM7+P07437+P68363+Q9BQE3+Q6PEY2+Q13885+Q9BVA1+Q9BUF5); assay: Inhibition of microtubule polymerization in human A549 cells assessed as polymerized tubulin expression at 8 uM after 24 hrs by immuno blot analysis (reference value: 0.85); type: cell-based
Summary of the method: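 Cells were lysed in hypotonic buffer 5 min at 37 °C and centrifuged 10000 rpm, 10 min, 25 °C. Soluble (supernatant) and polymerised (pellet) tubulin fractions were resolved by SDS-PAGE in equal amounts and immunoblotted for β-tubulin.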

A549 [18] = assay: Cell cycle arrest in human A549 cells assessed as accumulation at G1 phase at 8 uM after 12 hrs by RNAse A/ PI staining based flow cytometric analysis (reference value: 67.69%); type: functional; summary of the method: as §2
A549 [19] = assay: Cell cycle arrest in human A549 cells assessed as accumulation at S phase at 8 uM after 12 hrs by RNAse A/ PI staining based flow cytometric analysis (reference value: 19.66%); type: functional; summary of the method: as §2
A549 [20] = assay: Cell cycle arrest in human A549 cells assessed as accumulation at S phase at 8 uM after 36 hrs by RNAse A/ PI staining based flow cytometric analysis (reference value: 19.66%); type: functional; summary of the method: as §2

- fold change (FC) (Tubulin (Homo sapiens)): 0.69
SMILES: CC(C)=CC[C@@H](OC(=O)/C=C\C(=O)c1ccc(F)cc1)C1=CC(=O)c2c(O)ccc(O)c2C1=O
- Activity (A549 [1]): 9.45%
- Activity (A549 [2]): 35.6%
- Activity (A549 [3]): 8.92%
- Activity (A549 [4]): 2.04%
- Activity (A549 [5]): 27.5%
- Activity (A549 [6]): 41%
- Activity (A549 [7]): Active
- Activity (A549 [8]): 39.3%
- Activity (A549 [9]): 58.7%
- Activity (A549 [10]): 38.6%
- Activity (A549 [11]): Tde
- Activity (A549 [12]): 22.93%
- Activity (A549 [13]): 21.03%
- Activity (A549 [14]): 23.66%
- Activity (A549 [15]): Active
- Activity (A549 [16]): Active
- Activity (A549 [17]): Dose-dependent effect
- Activity (A549 [18]): 55.88%
- Activity (A549 [19]): 24.72%
- Activity (A549 [20]): 22.57%
